In PubChem BioAssay AID822 (SRMLSC, 2007) one finds viability and EC50 data, which are given here for 88 molecules.

Activity calls are given as the source filed them.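 The calls were made as follows: active = half-maximal effective dose for blocking growth of human endothelial cells at most 100 µM; inactive = the rest.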

System in one experiment: not listed separately
The experiment is described as follows: growth suppression of umbilical vein endothelial cells – cell-based, HUVEC, ATP luminescence, dose response (AID 822).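 Also: cells exposed to compound for 72 h before the ATP read.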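 As to viability: 100% = median luminescence of untreated cell-only control wells on each plate.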 Conditions: HUVEC proliferation, viability ATP luminescence; at 20 µM (top of the series). In a few lines: (§1)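 Assay system: HUVEC primary endothelial cells, low passage (≤12); amount: 1250 HUVEC cells seeded per well; buffer or medium: EBM plus 2% FBS; read-out: percent viability relative to median untreated cell signal, EC50 via four-parameter fit; signal: luminescent ATP measurement with CellTiter-Glo reagent; schedule: 72 h exposure, 37 °C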
Take `COc1ccc(-c2noc(-c3ccc(Br)o3)n2)cc1OC`: the viability was 99.7% (inactive). For `CCOc1ccc(OCc2ccc(C(=O)NCC3CCCO3)o2)cc1` (stereo not drawn), the viability is 116% (inactive).

In the case of `Clc1ccc(Cn2cc(/C=N/n3cnnc3)c3ccccc32)c(Cl)c1`, the viability is 87.3% (inactive). Regarding `Cc1cc(NC(=O)c2cccc(S(=O)(=O)N3CC(c4ccccc4)CC3=O)c2)no1` (stereo not drawn), the viability was 91.3% (inactive). Turning to `Brc1cccc(-c2nnc3sc(CNC4CCCC4)cn23)c1`, the viability is 84% (inactive).

`CCOC(=O)c1ccc2c(c1)NC(=O)C(N1CCN(c3ccc(OC)cc3)CC1)S2` (stereo not drawn): the viability is 98% (inactive). Consider `c1ccc2c(c1)oc1c(NCCCN3CCOCC3)ncnc12`, for which the viability was 96.1% (inactive). Regarding `COc1ccc2cc3cc(C(=O)NCCc4ccc(OC)c(OC)c4)oc3nc2c1`, the viability was 93.3% (inactive). Take `Cn1nnc(NC(=O)CSc2ccc(Cl)cc2)n1`: the viability was 103% (inactive).

For `c1ccc(CSc2nnc(-c3c[nH]c4ccccc34)o2)cc1`, the viability was 85.9% (inactive). Consider `COc1cccc2c(C)nc(Nc3nc(CSc4nnc(C)s4)cc(=O)[nH]3)nc12`, for which the viability is 101% (inactive). On to `Clc1ccc(-c2nc(NCCN3CCOCC3)c3ccccc3n2)cc1`, for which the viability was 86% (inactive).

As for `COc1ccccc1NC(=O)C1C2C=CC(O2)C1C(=O)O` (stereo not drawn), the viability was 94.6% (inactive). Still for that read-out and setting: next, `CCCN(CCO)Cc1cccc(Br)c1`: 92.7% (inactive); `CC1(C)Cc2ccccc2C(NNC(=O)c2ccccn2)=N1`: 93.7% (inactive); `CCn1nc(C(=O)NC2=NCCS2)c2ccccc2c1=O`: 101% (inactive).

With `COc1ccc2[nH]cc(C(=O)CN3CCN(C4CCCCC4)CC3)c2c1`, the viability is 85.4% (inactive). On the same count and under the same terms, next, `Cn1c(SCC(=O)Nc2ccc(N3CCOCC3)cc2)nnc1-c1ccccc1`: 103% (inactive); `Cc1nc2ccccc2n1CCc1nc2c3ccccc3nc(SCC(=O)NCc3ccco3)n2n1`: 86.4% (inactive); `O=C(CN1CCN(S(=O)(=O)c2ccc(F)cc2)CC1)Nc1ccc2c(c1)OCO2`: 116% (inactive). Still for that read-out and setting: next, `Cc1ccc(Cn2c(=S)[nH]c3ccc(N4CCOCC4)cc3c2=O)o1`: 90.9% (inactive); `CC1(C)CSC(=S)N1S(=O)(=O)c1ccccc1`: 99.8% (inactive); `COCCn1c(C)cc(C(=O)CSc2nc3ccccc3o2)c1C`: 96.1% (inactive). Consider `O=C(Nc1cccnc1)c1ccc(Br)s1`, for which the viability was 90% (inactive). Consider `COc1ccc(-c2nnc(SCCc3ccccc3)n2N)cc1`, for which the viability is 108% (inactive). With `CC1CC(C)CN(S(=O)(=O)c2ccc(C(=O)NCCCn3ccnc3)cc2)C1` (stereo not drawn), the viability is 88.4% (inactive). In the case of `CNC(=O)Cn1c(=O)n(C)c2ccccc21`, the viability is 91.8% (inactive). As for `O=C(Nc1cccnc1)c1ccc(Oc2ccccc2)cc1`, the viability was 108% (inactive).

In the case of `CSc1nncc(=O)[nH]1`, the viability was 96.7% (inactive). For `COc1ccccc1N1CCN(C(=O)c2ccc(Br)s2)CC1`, the viability is 97.5% (inactive). On the same count and under the same terms, as for `COc1ccc(OC)c(C(=O)CSc2nnc(-c3ccc(OC)c(OC)c3)o2)c1`, the figure is 86.2% (inactive). Same read-out and setting: next, `CN1C(=O)C(O)(CC(=O)c2cccc(-n3cccc3)c2)c2ccccc21` (stereo not drawn): 84.7% (inactive); `CCOc1ccc(-c2nn3c(-c4ccccc4)nnc3s2)cc1`: 83.3% (inactive); `O=C(/C=C/NNC(=O)c1ccccc1)c1ccccc1`: 109% (inactive).

Take `Cc1ccc(-n2c(SCC(=O)Nc3nccs3)nc3c(c2=O)SCC3)cc1`: the viability is 100% (inactive). Regarding `Cc1ccc(-n2nnnc2SCC(=O)Nc2ccc3c(c2)COC3=O)cc1C`, the viability was 91.3% (inactive). The same measure, in the same setting: as for `COc1ccc(N2C(=O)CC(Sc3nnc(-c4ccccc4)o3)C2=O)cc1` (stereo not drawn), the figure is 95% (inactive); as for `CC(C)OC(=O)NCCOC(=O)Nc1cccc(Cl)c1`, 89.1% (inactive); as for `CC1=C(C)CS(=O)N(S(=O)(=O)c2ccc(Cl)cc2)C1` (stereo not drawn), 101% (inactive).

Turning to `CCn1c(Cc2ccc(OC)cc2)nnc1SCC(=O)Nc1cccc(C(=O)OC)c1`, the viability is 81.8% (inactive). Regarding `NC(=O)Cc1c[nH]c2cccc(O)c12`, the viability was 103% (inactive). Same read-out and setting: next, `OC1(Cc2ccn[nH]2)CCCCC1`: 93.6% (inactive); `CCC(=O)N1c2ccc(S(=O)(=O)CCC(=O)N3CCn4c3nc3ccccc34)cc2CC1C` (stereo not drawn): 84.1% (inactive).

For the molecule `CC(C)(C)c1ccc(-c2nnc(SCC(=O)O)n2N)cc1`, the viability is 106% (inactive). In the case of `Cn1c(=O)c2c(ncn2CC(=O)Nc2nc(-c3ccccc3Cl)cs2)n(C)c1=O`, the viability is 89.5% (inactive). For the molecule `CCOC(=O)N1CCN(C(=O)c2nn(-c3ccc(C)cc3)c(=O)c3c2c2ccccc2n3C)CC1`, the viability was 89.2% (inactive).

In the case of `COc1ccc(Cl)cc1C(=O)n1nc(C)cc1C`, the viability is 96.7% (inactive).

`O=S1(=O)c2ccccc2N=NN1Cc1cc(Cl)cc(Cl)c1`: the viability was 84.9% (inactive). For `CCOc1cc(N2CCOCC2)c(OCC)cc1NC(=O)COc1ncnc2ccc(Br)cc12`, the viability is 91.2% (inactive). Turning to `Cn1c(NC(=O)c2cccc(Cn3cc(Cl)cn3)c2)nc2ccccc21`, the viability was 83.1% (inactive). For the molecule `COc1ccc(CCC(=O)N2CCN(C3CCCCC3)CC2)cc1`, the viability is 99.8% (inactive). As to `CCOC(=O)c1ccc(NC(=O)c2c(C)[nH]c(C(=O)OCC)c2C)cc1`, the viability is 96.7% (inactive).

Regarding `Cc1nc2cc(N3CCCCC3)c(NC(=O)c3cccnc3)cc2c(=O)n1Cc1ccccc1`, the viability is 89.3% (inactive).

Take `O=C(Nc1nc(NC(=O)c2ccco2)n(-c2ccccc2)n1)c1ccccc1`: the viability was 84.5% (inactive). Consider `Cc1ccc(-c2nnc(N3CCN(C(=O)CSc4ncn[nH]4)CC3)c3ccccc23)cc1`, for which the viability was 85.9% (inactive). Still for that read-out and setting: as for `Cc1ccc(NC(=O)c2c(O)c3ccccc3n(C)c2=O)nc1`, the figure is 101% (inactive); as for `Cc1nn(C)c(C)c1NC(=O)CSc1nc(C2CC2)nc2c1cnn2-c1ccccc1`, 101% (inactive); as for `C/C(=N\O)C(=O)C(CN1CCCCC1)CN1CCCCC1`, 81% (inactive). For the molecule `Cc1ccc(-n2c(Cc3cccs3)nnc2SCC(=O)Nc2ccc(F)c(F)c2)cc1`, the viability is 82.4% (inactive).

For `O=C(COc1nc2ccccc2nc1N1CCOCC1)N1CCc2ccccc21`, the viability is 86.1% (inactive).

A further experiment relates to HUVEC proliferation, viability ATP luminescence. The description is as above.
Details: not given
The method, boiled down: as §1
For the molecule `CCc1ccc(-c2nc(CN3CCC(C(=O)NCc4ccc(F)cc4)CC3)c(C)o2)cc1`, the EC50 was 5.89 µM.

In the case of `CC1(C)CC(=O)C2=C(C1)Oc1nc3ccccc3cc1C2C(C#N)C#N` (stereo not drawn), the EC50 was 11.4 µM. For `Cc1ccc(C(C)C)c(OCC(=O)Nc2ccc3c(c2)nc(CN2CCCC2)n3C)c1`, the EC50 was 14.6 µM. Take `CC1CCCCN1S(=O)(=O)c1ccc(C(=O)Nc2nnc(-c3ccccc3Cl)o2)cc1` (stereo not drawn): the EC50 is 2.71 µM. For `N=c1c2c(ncn1CCN1CCOCC1)Oc1ccc3ccccc3c1C2c1ccccc1` (stereo not drawn), the EC50 was 11.9 µM. Same read-out and setting: next, `CC(=O)Nc1ccc(NC2=Nc3ccccc3N3C2=Nc2c(c(C)nn2-c2ccccc2)C3c2ccccc2)cc1` (stereo not drawn): 15.8 µM; `CCN(CCNC(=O)C1CCN(Cc2nc(-c3ccc(Cl)cc3)oc2C)CC1)c1ccccc1`: 5.82 µM; `COc1cc(-c2nc(-c3ccc(NC(=O)c4ccc(Br)o4)cc3)no2)cc(OC)c1OC`: 7.42 µM.

Turning to `N=c1n(CCN2CCCCC2)c2ccccc2n1CC(O)c1cccc(Br)c1` (stereo not drawn), the EC50 is 9.51 µM.

Consider `Cc1ccc(C2(C(F)(F)F)N=C3Sc4cc(C)cc(C)c4N3C(=O)N2)cc1` (stereo not drawn), for which the EC50 was 11 µM. Regarding `O=C1CSC(=S)N1Cc1cccnc1`, the EC50 is 19.2 µM. Turning to `CC(=O)c1cccc(NC(=O)Nc2ccc3c(c2)N(C)C(=O)CS3)c1`, the EC50 was 9.94 µM. For the molecule `CCCCc1ccc(Nc2nc(CCC)cc(=O)[nH]2)cc1`, the EC50 was 9.15 µM. As for `CC1=C(SCCC#N)S/C(=C2\SC(C)=C(SCCC#N)S2)S1`, the EC50 was 9.1 µM.

For `O=C1CC(c2ccco2)Cc2nc(Nc3nc(-c4ccccc4)c4ccccc4n3)ncc21` (stereo not drawn), the EC50 is 7.44 µM. Regarding `CCOC(=O)c1c(NC(=O)CCl)sc(C(=O)N(CC)CC)c1C`, the EC50 was 12.3 µM. The same measure, in the same setting: next, `COc1ccc(NC(=O)c2oc3ccccc3c2NC(=O)COc2ccccc2OC)c(OC)c1`: 2.8 µM; `COC(=O)c1ccc2c(=O)n(Cc3ccco3)c(SCC(=O)Nc3ccc(C)c(Cl)c3)nc2c1`: 9.21 µM. For `O=C(COC(=O)c1cccnc1Nc1cccc(C(F)(F)F)c1)NCc1ccc2c(c1)OCO2`, the EC50 is 13.5 µM. The same measure, in the same setting: next, `CC(Nc1nc(N2CCN(S(C)(=O)=O)CC2)nc2ccccc12)c1ccccc1` (stereo not drawn): 9.04 µM. The same measure, in the same setting: as for `Cc1ccc2c(c1)NC(=O)C(CC(=O)NCCCN1CCN(c3cc(Cl)ccc3C)CC1)O2` (stereo not drawn), the figure is 7.12 µM; as for `C=CCN1C(=Nc2cccnc2)SCC1(O)c1ccc(C)cc1` (stereo not drawn), 11.2 µM.

As for `c1ccc2c(c1)oc1c(Nc3ccc(CN4CCOCC4)cc3)ncnc12`, the EC50 is 5.35 µM. On the same count and under the same terms, as for `C#CCn1c(=NC(=O)c2ccc(Br)s2)sc2cccc(OC)c21`, the figure is 12.2 µM. As for `CCCc1nc(SCC(=O)N2CCC(Cc3ccccc3)CC2)c2c(=O)n(C)c(=O)n(C)c2n1`, the EC50 was 10.5 µM. With `N/C(Cc1ccc(Cl)cc1)=N\OC(=O)c1ccc2ccccc2c1`, the EC50 is 9.87 µM. As to `Cc1cc(C)cc(OC(=O)CS(=O)c2ccc(C(F)(F)F)cc2[N+](=O)[O-])c1` (stereo not drawn), the EC50 was 18.7 µM. As to `Cn1c(CNc2cccc(Cl)c2)nnc1SCC(=O)OC1CCCCC1`, the EC50 is 11.1 µM.

The viability is a read-out of living cells in per cent, often relative to untreated cells. What is called EC50 is the concentration giving half of the maximal effect.
